One molecule from ChEMBL document CHEMBL4041491, “Imidazo[1,2-a]pyrazin-8-amine core for the design of new adenosine receptor antagonists: Structural exploration to target the A3 and A2A subtypes” (Eur J Med Chem, 2017) can be followed below.

Assay [1] concerns the target T1, Adenosine receptor A2b (Homo sapiens) (UniProt P29275).
T1 sequence (whole entry): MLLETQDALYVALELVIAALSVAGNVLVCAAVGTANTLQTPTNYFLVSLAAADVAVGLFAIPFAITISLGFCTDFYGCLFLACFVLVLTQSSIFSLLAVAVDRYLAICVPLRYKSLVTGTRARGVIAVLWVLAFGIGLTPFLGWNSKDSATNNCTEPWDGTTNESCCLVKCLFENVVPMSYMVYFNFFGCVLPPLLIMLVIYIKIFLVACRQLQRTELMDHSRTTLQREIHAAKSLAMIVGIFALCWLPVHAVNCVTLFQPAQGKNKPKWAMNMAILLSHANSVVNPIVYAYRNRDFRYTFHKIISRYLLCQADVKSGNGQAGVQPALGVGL
The assay can be described thus: Antagonist activity at human A2B receptor expressed in CHO cells assessed as inhibition of NECA-stimulated cAMP production at 1 uM by [3H]cAMP competition binding based scintillation counting method relative to control. Type of assay: functional, cell-based. The method, boiled down:
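Transfected CHO cells (1 × 10^6/assay) in buffered saline pH 7.4 with adenosine deaminase 2 IU/ml and Ro 20-1724, preincubated 10 min at 37 °C. Test compound at 1 μM against 200 nM NECA-stimulated cAMP. TCA stop, ether extraction, cAMP measured by [3H]cAMP competition binding to bovine adrenal binding protein. Result given as percent inhibition.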
Background: Cyclic AMP is a second messenger, typically raised through Gs and lowered through Gi signalling.

For assay [2], the target named is T2, Adenosine receptor A3 (Rattus norvegicus) (UniProt P28647).
T2 sequence (whole entry): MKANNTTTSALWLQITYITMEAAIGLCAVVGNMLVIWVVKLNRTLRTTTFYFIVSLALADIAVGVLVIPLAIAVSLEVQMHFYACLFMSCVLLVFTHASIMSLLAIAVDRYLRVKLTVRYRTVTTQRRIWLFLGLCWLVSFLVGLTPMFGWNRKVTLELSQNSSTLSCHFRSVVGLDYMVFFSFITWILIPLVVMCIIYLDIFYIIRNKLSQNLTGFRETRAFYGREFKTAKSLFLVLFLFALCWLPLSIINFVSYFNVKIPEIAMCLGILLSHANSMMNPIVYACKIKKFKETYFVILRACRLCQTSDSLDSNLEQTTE
The assay can be described thus: Displacement of [125I]AB-MECA from rat adenosine A3 receptor expressed in HEK293 cell membranes at 1 uM after 120 mins by scintillation counting method relative to control. In a few lines: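 rA3 receptor in HEK293 membranes (10 μg protein), 0.5 nM [125I]AB-MECA, 50 mM Tris–HCl, 10 mM MgCl2, 1 mM EDTA, pH 7.4, 120 min at 25 °C. Nonspecific binding with 1 μM AB-MECA; filtration and scintillation counting. Percent inhibition of specific binding at 1 µM.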

Another assay concerns the target Adenosine receptor A2a (Homo sapiens, UniProt P29274). The assay can be described thus: Displacement of [3H]ZM241385 from human adenosine A2A receptor expressed in CHO cell membranes at 1 uM after 60 mins by scintillation counting method relative to control. The method, boiled down:
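hA2A CHO membranes (50 µg protein) with 1 nM [3H]ZM241385 in 50 mM Tris HCl, 10 mM MgCl2, pH 7.4, 60 min at 4 °C. Six to eight antagonist concentrations, or 1 µM for percent inhibition. Nonspecific binding with 1 µM ZM241385. Ki via Cheng–Prusoff, four assays in duplicate, means ± SEM.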

Assay [3] has as its system Hippocampus. The assay can be described thus: Anti-ischemic activity in Wistar rat hippocampal slices assessed as latency time for 30 mins oxygen-glucose deprivation-induced occurrence of anoxic depolarization at 200 nM by electrophysiology method (reference value: 6.3 +/- 0.3 min).
Assay [4] has as its target T3, Adenosine receptor A1 (Homo sapiens) (UniProt P30542).
T3 sequence (whole entry): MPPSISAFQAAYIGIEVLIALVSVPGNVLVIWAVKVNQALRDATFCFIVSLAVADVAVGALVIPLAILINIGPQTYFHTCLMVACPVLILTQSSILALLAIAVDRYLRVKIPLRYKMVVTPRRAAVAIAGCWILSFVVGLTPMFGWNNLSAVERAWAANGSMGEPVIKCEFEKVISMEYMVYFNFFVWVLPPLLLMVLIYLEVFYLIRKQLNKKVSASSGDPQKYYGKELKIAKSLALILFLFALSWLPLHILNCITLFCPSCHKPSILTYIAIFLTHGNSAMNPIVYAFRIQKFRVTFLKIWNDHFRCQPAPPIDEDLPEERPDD
The assay can be described thus: Displacement of [3H]DPCPX from human adenosine A1 receptor expressed in CHO cell membranes at 1 uM after 120 mins by scintillation counting method relative to control. The method, boiled down: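 hA1 CHO membranes (50 µg protein) with 1 nM [3H]DPCPX in 50 mM Tris HCl pH 7.4, 120 min at 25 °C. Six to eight antagonist concentrations, or 1 µM for percent inhibition. Nonspecific binding with 1 µM DPCPX. Ki via Cheng–Prusoff, four assays in duplicate, means ± SEM.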

The subject of assay [5] is Hippocampus. The assay can be described thus: Anti-ischemic activity in Wistar rat hippocampal slices assessed as peak amplitude of 30 mins oxygen-glucose deprivation-induced anoxic depolarization at 200 nM by electrophysiology method (reference value: -7.5 +/- 1.2 mV). Type of assay: functional. In a few lines:
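Rat hippocampal slices, extracellular d.c. recording in CA1 stratum radiatum. 30-min OGD, then reperfusion with oxygenated glucose aCSF. Compound at 200 nM, diluted from DMSO stock into aCSF, applied 15 min before, during and 5 min after OGD. AD latency in min from OGD onset; amplitude in mV at peak negativity. Mean ± SEM, n slices.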

The test system of assay [6] is Hippocampus. The assay can be described thus: Anti-ischemic activity in Wistar rat model of 7 mins oxygen-glucose deprivation-induced cerebral ischemia assessed as recovery of fEPSP amplitude in CA1 region of hippocampal slices at 200 nM incubated for 15 mins prior to induction of oxygen-glucose deprivation and maintained during entire period of oxygen-glucose deprivation/reoxygenation subsequent incubation for 5 mins after OGD insult measured up to 15 mins by electrophysiology method. Type of assay: functional, tissue-based. The method, boiled down:
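Rat hippocampal slices, CA1 stratum radiatum stimulated (80 μs, 0.066 Hz) at 40–50% of maximal fEPSP. Compound at 200 nM in aCSF, DMSO ≤0.05%, applied 15 min before, during and 5 min after 7-min OGD, then reperfusion in oxygenated aCSF. fEPSP amplitude expressed as % of mean over the 5 min before OGD.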

Assay [7] deals with T4, Adenosine receptor A3 (Homo sapiens, UniProt P0DMS8). The assay can be described thus: Antagonist activity at human A3 receptor expressed in CHO cells assessed as inhibition of CI-IB-MECA-mediated inhibition of cAMP production by [3H]cAMP competition binding based scintillation counting method. Type of assay: cell-based. In a few lines: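 hA3-transfected CHO cells (1 × 10^6/assay) in buffered saline pH 7.4 with adenosine deaminase and Ro 20-1724, preincubated 10 min at 37 °C. Antagonism of 100 nM Cl-IB-MECA inhibition of 1 µM forskolin-stimulated cAMP. cAMP measured by [3H]cAMP protein-binding assay. IC50 by sigmoid nonlinear regression, four independent experiments in triplicate, means ± SEM.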

The target of assay [8] is T4, Adenosine receptor A3. The assay can be described thus: Displacement of [125I]AB-MECA from human adenosine A3 receptor expressed in CHO cell membranes after 120 mins by scintillation counting method. In a few lines: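 hA3 CHO membranes (50 µg protein) with 0.5 nM [125I]AB-MECA in 50 mM Tris HCl, 10 mM MgCl2, 1 mM EDTA, pH 7.4, 120 min at 4 °C. Six to eight ligand concentrations, or 1 µM for percent inhibition. Nonspecific binding with 1 µM AB-MECA; GF/B filtration. Ki by Cheng–Prusoff, four assays in duplicate, means ± SEM.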
On the technique in general: Loss of bound radioactivity is the signal in a displacement assay; it reports binding, not function.

The structures appear in SMILES notation. Active and inactive are the calls of the source. The calls are words filed in the database; no cut-off is given here.

T4 sequence (P0DMS8 whole entry, looked up): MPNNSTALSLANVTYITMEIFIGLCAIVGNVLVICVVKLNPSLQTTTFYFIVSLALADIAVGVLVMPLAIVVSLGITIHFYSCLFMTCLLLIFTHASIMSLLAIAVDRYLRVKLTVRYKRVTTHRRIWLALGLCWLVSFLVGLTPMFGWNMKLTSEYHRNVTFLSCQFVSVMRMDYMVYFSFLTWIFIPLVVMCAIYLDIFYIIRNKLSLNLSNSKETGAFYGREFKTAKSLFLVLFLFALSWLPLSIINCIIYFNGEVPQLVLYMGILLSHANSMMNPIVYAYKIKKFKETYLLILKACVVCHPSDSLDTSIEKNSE
Adenosine receptor A2a, sequence (P29274 whole entry): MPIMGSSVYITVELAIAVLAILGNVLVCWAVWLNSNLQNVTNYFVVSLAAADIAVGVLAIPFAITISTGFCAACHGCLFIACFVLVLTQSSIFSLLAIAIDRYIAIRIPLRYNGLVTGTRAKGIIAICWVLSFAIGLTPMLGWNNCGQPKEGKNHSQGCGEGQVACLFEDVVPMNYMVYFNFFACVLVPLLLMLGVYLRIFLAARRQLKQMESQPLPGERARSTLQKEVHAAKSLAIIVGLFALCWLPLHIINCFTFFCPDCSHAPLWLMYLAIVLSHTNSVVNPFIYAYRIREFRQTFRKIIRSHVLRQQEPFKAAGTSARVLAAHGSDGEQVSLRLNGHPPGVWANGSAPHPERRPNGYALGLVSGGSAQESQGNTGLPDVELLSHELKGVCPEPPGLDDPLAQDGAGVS

One may read the inhibition as how much of the control response was suppressed. What is called IC50 is the point on the concentration scale where inhibition reaches its midpoint. As usually defined, the Ki is the dissociation constant of the complex between target and ligand, obtained from inhibition or displacement. A higher Ki goes with weaker binding. For `O=C(Nc1nc(-c2ccccc2)cn2cc(-c3ccccc3)nc12)c1cccnc1`, the inhibition in assay [1] turned out to be 3%; in [2] it was 2%; at Adenosine receptor A2a, 1%; in [4], 11%. Also, the Time with Hippocampus [3] was determined as 8.2 min. Moreover, the Activity in the assay on Hippocampus [5] is given as -7.1 mV. Besides, the outcome in the assay with Hippocampus [6] was Active. The IC50 on Adenosine receptor A3 [7] was 172 nM. This molecule had a Ki at Adenosine receptor A3 [8] of 54 nM.
